Data: ChEMBL document CHEMBL5214999, “Identification and Optimization of a Ligand-Efficient Benzoazepinone Bromodomain and Extra Terminal (BET) Family Acetyl-Lysine Mimetic into the Oral Candidate Quality Molecule I-BET432” (J Med Chem, 2022)
Blank lines part the entries; values can stand above or below the compound they belong to.

Assays:
[1] = molecular target: T1, Bromodomain-containing protein 4 (Homo sapiens, UniProt O60885); test: Inhibition of BRD4 BD1 (unknown origin) measured by TR-FRET assay
[2] = Intrinsic clearance in dog hepatocytes incubated upto 45 mins by LC-MS/MS analysis; assay type: ADME, cell-based, Canis lupus familiaris, Hepatocyte; settings: 0.75 h
[3] = Unbound volume of distribution at steady state in Beagle dog at 1.5 mg/kg, po or 0.4 mg/kg, iv measured upto 24 hrs by LC-MS/MS analysis; assay type: ADME, organism-based, Canis lupus familiaris; settings: in vivo
Method in brief: (§1)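 Male Wistar Han rats and beagle dogs were dosed iv as a 1 h infusion in DMSO with 10% (w/v) Kleptose HPB in saline (2%:98% or 5%:95% v/v). Oral doses were given in 1% (w/v) methylcellulose (400 cps) aqueous suspension. Oral values are means of n = 3 and iv values n = 1 unless otherwise noted.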

[4] = Intrinsic clearance in rat hepatocytes after 60 mins by LC-MS/MS analysis; assay type: ADME, cell-based, Hepatocyte; settings: 1 h
[5] = Oral bioavailability in Wistar Han rat at 3.1 mg/kg measured upto 24 hrs by LC-MS/MS analysis; assay type: ADME, organism-based; settings: in vivo; method in brief: as §1
[6] = Unbound volume of distribution at steady state in Wistar Han rat at 3.1 mg/kg, po or 1 mg/kg, iv measured upto 24 hrs by LC-MS/MS analysis; assay type: ADME, organism-based; settings: in vivo; method in brief: as §1
[7] = Lipophilicity, logD of compound at pH 7.4 by Chromatography; assay type: physicochemical; settings: buffer
[8] = Clearance in Beagle dog blood at 1.5 mg/kg, po or 0.4 mg/kg, iv measured upto 24 hrs by LC-MS/MS analysis; assay type: ADME, organism-based, Canis lupus familiaris; settings: whole blood; method in brief: as §1
[9] = Half-life in Wistar Han rat at 3.1 mg/kg, po or 1 mg/kg, iv measured upto 24 hrs by LC-MS/MS analysis; assay type: ADME, organism-based; settings: in vivo; method in brief: as §1
[10] = Volume of distribution at steady state in Wistar Han rat at 3.1 mg/kg, po or 1 mg/kg, iv measured upto 24 hrs by LC-MS/MS analysis; assay type: ADME, organism-based; settings: in vivo, read-out: Vdss; method in brief: as §1
[11] = Unbound clearance in Beagle dog blood at 1.5 mg/kg, po or 0.4 mg/kg, iv measured upto 24 hrs by LC-MS/MS analysis; assay type: ADME, organism-based, Canis lupus familiaris; settings: in vivo; method in brief: as §1
[12] = Solubility of the compound at pH 6.5 in fast state simulated intestinal fluid incubated for 16 hrs by HPLC analysis; assay type: physicochemical; settings: fasted state simulated intestinal fluid
[13] = Artificial membrane permeability of the compound; assay type: ADME; settings: PAMPA; read-out: permeability
[14] = Half-life in Beagle dog at 1.5 mg/kg, po or 0.4 mg/kg, iv measured upto 24 hrs by LC-MS/MS analysis; assay type: ADME, organism-based, Canis lupus familiaris; settings: in vivo; method in brief: as §1
[15] = Unbound fraction in Wistar Han rat at 3.1 mg/kg, po or 1 mg/kg, iv measured upto 24 hrs by LC-MS/MS analysis; assay type: ADME, organism-based; settings: in vivo
[16] = Clearance in Wistar Han rat blood at 3.1 mg/kg, po or 1 mg/kg, iv measured upto 24 hrs by LC-MS/MS analysis; assay type: ADME, organism-based; settings: whole blood; method in brief: as §1
[17] = Volume of distribution at steady state in Beagle dog at 1.5 mg/kg, po or 0.4 mg/kg, iv measured upto 24 hrs by LC-MS/MS analysis; assay type: ADME, organism-based, Canis lupus familiaris; settings: in vivo, read-out: Vdss; method in brief: as §1
C-C motif chemokine 2 = C-C motif chemokine 2 (Homo sapiens, UniProt P13500); test: Inhibition of MCP-1 in LPS-stimulated human whole blood incubate for 24 hrs by immuno assay; assay type: tissue-based
Chain of C-C motif chemokine 2 (P13500 whole entry): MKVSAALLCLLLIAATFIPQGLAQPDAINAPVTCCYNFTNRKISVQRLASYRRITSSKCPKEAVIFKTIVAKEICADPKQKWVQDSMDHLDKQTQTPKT

[18] = Unbound clearance in Wistar Han rat blood at 3.1 mg/kg, po or 1 mg/kg, iv measured upto 24 hrs by LC-MS/MS analysis; assay type: ADME, organism-based; settings: in vivo; method in brief: as §1
[19] = molecular target: T1, Bromodomain-containing protein 4; test: Inhibition of BRD4 BD2 (unknown origin) measured by TR-FRET assay
[20] = Oral bioavailability in Beagle dog at 1.5 mg/kg measured upto 24 hrs by LC-MS/MS analysis; assay type: ADME, organism-based, Canis lupus familiaris; settings: in vivo; method in brief: as §1
[21] = Unbound fraction in Beagle dog at 1.5 mg/kg, po or 0.4 mg/kg, iv measured upto 24 hrs by LC-MS/MS analysis; assay type: ADME, organism-based, Canis lupus familiaris; settings: in vivo
[22] = Intrinsic clearance in human hepatocytes measured after 120 mins by LC-MS/MS analysis; assay type: ADME, cell-based, Hepatocyte; settings: 2 h
[23] = Clearance in Beagle dog blood at 1.5 mg/kg, po or 0.5 mg/kg, iv measured upto 24 hrs by LC-MS/MS analysis; assay type: ADME, organism-based, Canis lupus familiaris; settings: whole blood; method in brief: as §1
[24] = Unbound clearance in Beagle dog blood at 1.5 mg/kg, po or 0.5 mg/kg, iv measured upto 24 hrs by LC-MS/MS analysis; assay type: ADME, organism-based, Canis lupus familiaris; settings: in vivo; method in brief: as §1
[25] = Volume of distribution at steady state in Wistar Han rat at 3 mg/kg, po or 1 mg/kg, iv measured upto 24 hrs by LC-MS/MS analysis; assay type: ADME, organism-based; settings: in vivo, read-out: Vdss; method in brief: as §1
[26] = Unbound clearance in Wistar Han rat blood at 3 mg/kg, po or 1 mg/kg, iv measured upto 24 hrs by LC-MS/MS analysis; assay type: ADME, organism-based; settings: in vivo; method in brief: as §1
[27] = Half-life in Beagle dog at 1.5 mg/kg, po or 0.5 mg/kg, iv measured upto 24 hrs by LC-MS/MS analysis; assay type: ADME, organism-based, Canis lupus familiaris; settings: in vivo; method in brief: as §1
Cytochrome P450 3A4 = Cytochrome P450 3A4 (Homo sapiens, UniProt P08684); test: Inhibition of CYP3A4 (unknown origin); assay type: ADME
Chain of Cytochrome P450 3A4 (P08684 whole entry): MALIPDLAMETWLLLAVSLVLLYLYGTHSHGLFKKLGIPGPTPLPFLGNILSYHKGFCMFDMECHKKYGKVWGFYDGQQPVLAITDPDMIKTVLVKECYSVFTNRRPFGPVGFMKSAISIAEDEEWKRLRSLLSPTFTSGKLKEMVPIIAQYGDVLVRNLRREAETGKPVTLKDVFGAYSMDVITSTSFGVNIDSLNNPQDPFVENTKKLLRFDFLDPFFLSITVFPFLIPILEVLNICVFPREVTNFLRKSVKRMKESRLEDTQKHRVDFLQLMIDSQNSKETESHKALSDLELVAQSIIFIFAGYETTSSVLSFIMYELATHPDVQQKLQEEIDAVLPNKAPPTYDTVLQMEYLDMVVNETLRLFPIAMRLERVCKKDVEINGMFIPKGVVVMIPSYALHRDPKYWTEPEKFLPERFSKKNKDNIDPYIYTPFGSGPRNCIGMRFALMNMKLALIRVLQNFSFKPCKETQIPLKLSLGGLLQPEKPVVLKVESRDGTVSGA

[28] = Unbound fraction in Beagle dog at 1.5 mg/kg, po or 0.5 mg/kg, iv measured upto 24 hrs by LC-MS/MS analysis; assay type: ADME, organism-based, Canis lupus familiaris; settings: in vivo
[29] = Unbound fraction in Wistar Han rat at 3 mg/kg, po or 1 mg/kg, iv measured upto 24 hrs by LC-MS/MS analysis; assay type: ADME, organism-based; settings: in vivo
[30] = Clearance in Wistar Han rat blood at 3 mg/kg, po or 1 mg/kg, iv measured upto 24 hrs by LC-MS/MS analysis; assay type: ADME, organism-based; settings: whole blood; method in brief: as §1
[31] = Unbound volume of distribution at steady state in Beagle dog at 1.5 mg/kg, po or 0.5 mg/kg, iv measured upto 24 hrs by LC-MS/MS analysis; assay type: ADME, organism-based, Canis lupus familiaris; settings: in vivo; method in brief: as §1
[32] = molecular target: Voltage-gated inwardly rectifying potassium channel KCNH2 (Homo sapiens, UniProt Q12809); test: Inhibition of hERG; assay type: toxicity
Chain of Voltage-gated inwardly rectifying potassium channel KCNH2 (Q12809 whole entry): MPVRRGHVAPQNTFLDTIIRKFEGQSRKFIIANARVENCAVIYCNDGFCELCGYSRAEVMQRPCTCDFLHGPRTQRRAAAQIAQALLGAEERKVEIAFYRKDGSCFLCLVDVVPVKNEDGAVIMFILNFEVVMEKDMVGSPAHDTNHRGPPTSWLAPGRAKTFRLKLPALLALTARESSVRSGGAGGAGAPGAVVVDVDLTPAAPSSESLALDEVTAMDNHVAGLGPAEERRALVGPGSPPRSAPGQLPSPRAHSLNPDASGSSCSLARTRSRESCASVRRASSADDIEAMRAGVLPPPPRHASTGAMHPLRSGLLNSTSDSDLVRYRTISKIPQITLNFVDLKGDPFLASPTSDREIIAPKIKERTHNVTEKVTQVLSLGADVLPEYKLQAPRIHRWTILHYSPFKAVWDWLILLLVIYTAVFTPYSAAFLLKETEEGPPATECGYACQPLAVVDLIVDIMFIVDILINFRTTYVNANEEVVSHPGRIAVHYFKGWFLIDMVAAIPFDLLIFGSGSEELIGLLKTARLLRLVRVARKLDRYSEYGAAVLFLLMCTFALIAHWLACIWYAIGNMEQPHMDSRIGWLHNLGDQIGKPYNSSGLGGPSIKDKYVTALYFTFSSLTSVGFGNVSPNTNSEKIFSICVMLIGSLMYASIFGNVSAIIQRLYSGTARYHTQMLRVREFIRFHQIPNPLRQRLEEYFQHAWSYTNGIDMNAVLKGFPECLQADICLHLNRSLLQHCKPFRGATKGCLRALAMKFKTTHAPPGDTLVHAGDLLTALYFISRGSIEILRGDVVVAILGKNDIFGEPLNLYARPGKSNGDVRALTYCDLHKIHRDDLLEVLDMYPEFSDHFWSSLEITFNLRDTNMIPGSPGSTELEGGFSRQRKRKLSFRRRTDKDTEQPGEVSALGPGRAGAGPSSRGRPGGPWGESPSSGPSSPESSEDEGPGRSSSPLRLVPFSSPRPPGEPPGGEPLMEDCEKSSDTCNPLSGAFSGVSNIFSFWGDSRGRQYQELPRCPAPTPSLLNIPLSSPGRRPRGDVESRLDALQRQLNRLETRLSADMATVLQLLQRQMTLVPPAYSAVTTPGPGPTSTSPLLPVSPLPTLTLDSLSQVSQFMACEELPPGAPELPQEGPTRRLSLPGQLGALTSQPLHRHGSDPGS

[33] = Oral bioavailability in Wistar Han rat at 3 mg/kg measured upto 24 hrs by LC-MS/MS analysis; assay type: ADME, organism-based; settings: in vivo; method in brief: as §1
[34] = Stability of compound in simulated gastric fluid assessed as half-life at pH 6 to 10 in presence of hydrogen peroxide; assay type: ADME
Method in brief: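 The compound was held at 40 °C in pH 10 medium, pH 6 medium and simulated gastric fluid, each with and without hydrogen peroxide as oxidant, and degradation was monitored.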

[35] = Half-life in Wistar Han rat at 3 mg/kg, po or 1 mg/kg, iv measured upto 24 hrs by LC-MS/MS analysis; assay type: ADME, organism-based; settings: in vivo; method in brief: as §1
[36] = molecular target: T2, Transcription intermediary factor 1-alpha (Homo sapiens, UniProt O15164); test: Binding affinity to human TRIM24 bromodomain by BROMOscan method
T2 sequence (O15164 whole entry): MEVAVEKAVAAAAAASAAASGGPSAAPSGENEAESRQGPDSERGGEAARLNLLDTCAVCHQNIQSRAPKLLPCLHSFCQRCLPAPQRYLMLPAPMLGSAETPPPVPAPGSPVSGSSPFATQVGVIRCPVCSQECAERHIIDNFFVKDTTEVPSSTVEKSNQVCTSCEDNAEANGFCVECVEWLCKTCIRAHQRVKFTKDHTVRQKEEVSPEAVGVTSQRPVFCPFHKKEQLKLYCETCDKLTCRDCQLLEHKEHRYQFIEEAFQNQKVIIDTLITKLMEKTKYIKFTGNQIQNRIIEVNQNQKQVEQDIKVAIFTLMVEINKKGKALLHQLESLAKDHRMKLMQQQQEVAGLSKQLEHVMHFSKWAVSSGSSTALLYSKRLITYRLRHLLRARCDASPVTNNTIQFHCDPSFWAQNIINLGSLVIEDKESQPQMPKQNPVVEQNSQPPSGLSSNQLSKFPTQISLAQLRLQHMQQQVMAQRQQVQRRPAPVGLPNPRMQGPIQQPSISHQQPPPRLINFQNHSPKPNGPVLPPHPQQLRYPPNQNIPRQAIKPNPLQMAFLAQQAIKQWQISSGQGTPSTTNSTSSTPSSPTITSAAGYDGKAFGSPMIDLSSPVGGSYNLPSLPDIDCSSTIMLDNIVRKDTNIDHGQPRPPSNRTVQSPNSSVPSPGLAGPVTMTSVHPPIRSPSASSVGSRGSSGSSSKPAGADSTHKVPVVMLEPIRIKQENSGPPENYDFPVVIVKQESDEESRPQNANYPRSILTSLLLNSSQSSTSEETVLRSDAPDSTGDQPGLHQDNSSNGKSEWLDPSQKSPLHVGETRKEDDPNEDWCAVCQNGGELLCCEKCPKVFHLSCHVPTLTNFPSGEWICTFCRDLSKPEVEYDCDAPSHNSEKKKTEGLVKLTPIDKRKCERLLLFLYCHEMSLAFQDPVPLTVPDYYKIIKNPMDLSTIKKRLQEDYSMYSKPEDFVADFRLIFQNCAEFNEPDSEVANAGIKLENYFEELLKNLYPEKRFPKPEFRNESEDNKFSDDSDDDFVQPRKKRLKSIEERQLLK

[37] = Volume of distribution at steady state in Beagle dog at 1.5 mg/kg, po or 0.5 mg/kg, iv measured upto 24 hrs by LC-MS/MS analysis; assay type: ADME, organism-based, Canis lupus familiaris; settings: in vivo, read-out: Vdss; method in brief: as §1
[38] = Unbound volume of distribution at steady state in Wistar Han rat at 3 mg/kg, po or 1 mg/kg, iv measured upto 24 hrs by LC-MS/MS analysis; assay type: ADME, organism-based; settings: in vivo; method in brief: as §1

IC50 [1]: 31.6 nM | CLH [2]: 1.12 mL/min/g | Vduss [3]: 3.3 L/kg | CLH [4]: < 0.8 mL/min/g | bioavailability [5]: 66% | Vduss [6]: 1.8 L/kg | chromatographic logD [7]: 1.3 | clearance [8]: 45 mL/min/kg | half-life [9]: 58.2 min | Vd [10]: 1.1 L/kg | CL free [11]: 87 mL/min/kg | solubility at 16 h [12]: > 1000 µg/mL | Papp [13]: 3.1 ×10⁻⁶ cm/s | half-life [14]: 30 min | Fu [15]: 0.61 | clearance [16]: 19 mL/min/kg | Vd [17]: 1.7 L/kg | IC50 (C-C motif chemokine 2): 39.8 nM | CL free [18]: 31 mL/min/kg | IC50 [19]: 31.6 nM | bioavailability [20]: 39% | Fu [21]: 0.52 | CLH [22]: < 0.45 mL/min/g
Compound: C[C@H]1C(=O)N(C)C=C(c2cnn(C)c2)c2cc([C@H](O)CO)ccc21

clearance [23]: 28 mL/min/kg | IC50 [1]: 31.6 nM | CL free [24]: 60 mL/min/kg | Vd [25]: 1.3 L/kg | CLH [2]: < 0.65 mL/min/g | CL free [26]: 38 mL/min/kg | half-life [27]: 84 min | CLH [4]: < 0.8 mL/min/g | chromatographic logD [7]: 1.3 | IC50 (Cytochrome P450 3A4): > 39800 nM | Fu [28]: 0.47 | Fu [29]: 0.68 | solubility at 16 h [12]: > 1000 µg/mL | Papp [13]: 3.1 ×10⁻⁶ cm/s | clearance [30]: 26 mL/min/kg | Vduss [31]: 5.7 L/kg | bioavailability [33]: 67% | half-life [34]: > 41.7 days | IC50 (C-C motif chemokine 2): 39.8 nM | half-life [35]: 44.4 min | IC50 [19]: 63.1 nM | bioavailability [20]: 79% | Kd [36]: 1260 nM | Vd [37]: 2.7 L/kg | Vduss [38]: 1.9 L/kg | CLH [22]: < 0.45 mL/min/g
Compound: C[C@H]1C(=O)N(C)C=C(c2cnn(C)c2)c2cc([C@@H](O)CO)ccc21
IC50 [32]: > 50100 nM
